# According to ChEMBL document CHEMBL1828628, “Discovery of a tetrahydroisoquinoline-based hydroxamic acid derivative (ZYJ-34c) as histone deacetylase inhibitor with potent oral antitumor activities” (J Med Chem, 2011):
# The source made the active and inactive calls. The calls are words filed in the database; no cut-off is given here.
# How the values were obtained:
# [1] = tested on: Mus musculus; assay: Toxicity in mouse H22 cells xenografted Kunming mouse assessed as signs of organ toxicity at 90 mg/kg, po qd for 19 days; format: organism-based; set-up: dose 90 mg/kg, route oral; conditions: in vivo, 456 h
# [2] = target: 72 kDa type IV collagenase (Homo sapiens) (UniProt P08253); assay: Inhibition of MMP2
# [3] = tested on: Mus musculus; assay: Toxicity in human MDA-MB-231 cells xenografted BALB/c nu mouse assessed as change in body weight at 90 mg/kg, ip qd for 19 days; format: organism-based; set-up: dose 90 mg/kg, route intraperitoneal; conditions: in vivo, 456 h
# How it was run: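 Female BALB/c-nu mice, 5–6 weeks old, bearing subcutaneous right-flank xenografts. Mice were randomized 6 per group at about 100 mm3 tumor size. Dosing was oral or intraperitoneal for 19 days; controls received an equal volume of PBS containing DMSO. Body weight was monitored regularly during treatment, and tumors were measured by caliper every three days.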
# [4] = tested on: Mus musculus; assay: Toxicity in mouse H22 cells xenografted Kunming mouse assessed as change in body weight at 90 mg/kg, po qd for 19 days; format: organism-based; set-up: dose 90 mg/kg, route oral; conditions: in vivo, 456 h
# [5] = tested on: MDA-MB-231; assay: Antitumor activity against human MDA-MB-231 cells xenografted in BALB/c nu mouse assessed as tumor growth inhibition at 90 mg/kg, ip qd for 19 days relative to control; format: functional; conditions: route intraperitoneal; for inhibition in vivo at 90 mg/kg: Mus musculus, MDA-MB-231, ip, 456 h, read-out: TGI
# [6] = tested on: H22; assay: Antitumor activity against mouse H22 cells xenografted in Kunming mouse assessed as reduction of pulmonary metastatic nodes in lungs at 90 mg/kg, po qd for 14 days; format: functional, organism-based; set-up: dose 90 mg/kg
# [7] = target: Aminopeptidase N (Homo sapiens) (UniProt P15144); assay: Inhibition of aminopeptidase N
# [8] = tested on: MDA-MB-231; assay: Cell cycle arrest in human MDA-MB-231 cells assessed as accumulation at G1 phase at 1 uM after 48 hrs using propidium iodide staining by flow cytometric analysis; format: functional, cell-based
# How it was run: (§1)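 MDA-MB-231 cells were seeded at 4 × 10^5 per well and incubated overnight, then treated for 48 h. Cells were fixed overnight in 70% ethanol phosphate buffer and washed twice with PBS. They were treated with DNase-free RNase A (1 mg/mL) for 30 min, then stained with propidium iodide for 30 min in the dark at room temperature. DNA content was read by FACScan flow cytometry.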
# [9] = tested on: MDA-MB-231; assay: Cell cycle arrest in human MDA-MB-231 cells assessed as accumulation at G2 phase at 5 uM after 48 hrs using propidium iodide staining by flow cytometric analysis; format: functional, cell-based; how it was run: as §1
# Sequence of Aminopeptidase N (Homo sapiens) (P15144 whole entry): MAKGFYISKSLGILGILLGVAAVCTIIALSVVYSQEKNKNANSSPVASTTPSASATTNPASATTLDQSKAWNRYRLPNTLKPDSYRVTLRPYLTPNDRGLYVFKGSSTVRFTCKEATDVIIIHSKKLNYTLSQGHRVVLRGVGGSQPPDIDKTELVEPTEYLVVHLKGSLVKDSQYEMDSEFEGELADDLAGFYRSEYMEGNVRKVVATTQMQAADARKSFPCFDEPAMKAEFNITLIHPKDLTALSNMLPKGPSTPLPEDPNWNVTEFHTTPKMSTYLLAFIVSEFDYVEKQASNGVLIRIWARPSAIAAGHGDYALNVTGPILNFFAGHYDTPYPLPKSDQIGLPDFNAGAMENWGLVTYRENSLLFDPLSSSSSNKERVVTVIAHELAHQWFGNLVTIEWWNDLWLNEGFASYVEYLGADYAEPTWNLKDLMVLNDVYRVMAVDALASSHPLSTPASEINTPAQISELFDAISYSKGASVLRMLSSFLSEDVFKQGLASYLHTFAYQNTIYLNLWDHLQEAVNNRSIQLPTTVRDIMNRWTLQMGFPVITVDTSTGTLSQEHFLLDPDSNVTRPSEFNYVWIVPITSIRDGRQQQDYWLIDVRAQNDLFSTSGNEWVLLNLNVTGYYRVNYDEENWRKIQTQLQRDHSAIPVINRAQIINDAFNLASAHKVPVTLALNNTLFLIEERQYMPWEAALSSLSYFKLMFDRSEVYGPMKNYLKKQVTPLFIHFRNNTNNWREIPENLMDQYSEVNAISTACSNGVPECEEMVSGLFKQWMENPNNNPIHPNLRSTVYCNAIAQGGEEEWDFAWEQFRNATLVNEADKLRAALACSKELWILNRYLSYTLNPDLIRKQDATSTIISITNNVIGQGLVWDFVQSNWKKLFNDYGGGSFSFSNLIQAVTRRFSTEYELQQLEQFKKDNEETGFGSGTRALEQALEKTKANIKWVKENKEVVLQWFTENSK
# Sequence of 72 kDa type IV collagenase (Homo sapiens) (P08253 110-660 limits assumed): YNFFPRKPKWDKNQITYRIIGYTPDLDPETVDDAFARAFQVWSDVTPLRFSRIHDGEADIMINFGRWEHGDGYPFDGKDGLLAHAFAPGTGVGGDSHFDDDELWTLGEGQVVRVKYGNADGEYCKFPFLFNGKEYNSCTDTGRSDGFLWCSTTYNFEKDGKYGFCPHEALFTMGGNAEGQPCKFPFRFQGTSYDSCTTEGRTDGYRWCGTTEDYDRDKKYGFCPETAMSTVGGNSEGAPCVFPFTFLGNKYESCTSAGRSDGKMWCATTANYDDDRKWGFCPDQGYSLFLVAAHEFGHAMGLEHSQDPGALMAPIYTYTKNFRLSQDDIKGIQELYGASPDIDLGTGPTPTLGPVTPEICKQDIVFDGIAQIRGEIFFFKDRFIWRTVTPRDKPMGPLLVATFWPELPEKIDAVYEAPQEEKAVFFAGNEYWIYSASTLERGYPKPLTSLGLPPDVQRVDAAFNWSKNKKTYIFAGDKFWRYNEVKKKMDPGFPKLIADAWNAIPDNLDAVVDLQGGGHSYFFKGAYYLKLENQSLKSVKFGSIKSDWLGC
inhibition [2],inhibition [7],SMILES,Activity [1],Activity [3],Activity [4],inhibition in vivo at 90 mg/kg [5] [%],T/C [5] [%],Activity [6],Activity [8],Activity [9]
inactive,Active,CC[C@H](C)[C@H](NC(=O)OC(C)(C)C)C(=O)N1Cc2cc(OCC(=O)NO)ccc2C[C@H]1C(=O)Nc1ccc(OC)cc1,Non-toxic,Non-toxic,Non-toxic,40,63,Active,–,–
inactive,Active,CC[C@H](C)[C@@H](CN1Cc2cc(OCC(=O)NO)ccc2C[C@H]1C(=O)Nc1ccc(OC)cc1)NC(=O)CC(C)(C)C,Non-toxic,Non-toxic,Non-toxic,-9,87,Active,–,–
inactive,–,O=C(CCCCCCC(=O)Nc1ccccc1)NO,–,–,–,–,–,inactive,Active,Active
inactive,Active,CC[C@H](C)[C@@H](CN1Cc2cc(OCC(=O)NO)ccc2C[C@H]1C(=O)Nc1ccc(OC)cc1)NC(=O)OC(C)(C)C,Non-toxic,Non-toxic,Non-toxic,55,47,Active,–,–
